# According to ChEMBL document CHEMBL4261483, “Synthesis and biological evaluation of memantine nitrates as a potential treatment for neurodegenerative diseases” (Medchemcomm, 2017):
# The source made the active and inactive calls. The rule behind the calls is not given here.
# How the values were obtained:
# [1] = test system: Cerebellar granule neurone; assay: Neuroprotective activity against glutamate-induced excitotoxicity in mouse primary cerebellar granule neurons assessed as increase in cell viability up to 10 uM preincubated for 2 hrs followed by glutamate challenge measured after 24 hrs by MTT assay; type: functional
# [2] = test system: Cerebellar granule neurone; assay: Neuroprotective activity against glutamate-induced excitotoxicity in mouse primary cerebellar granule neurons assessed as increase in cell viability preincubated for 2 hrs followed by glutamate challenge measured after 24 hrs by MTT assay; type: functional
# [3] = test system: Cerebellar granule neurone; assay: Cytotoxicity against mouse primary cerebellar granule neurons assessed as decrease in cell viability at 100 uM after 24 hrs by MTT assay
# Aorta [4] = assay: Vasodilating activity in Sprague-Dawley rat aortic ring precontracted with phenylephrine in presence of endothelium; type: functional, tissue-based; settings: for EC50: Rattus norvegicus, Sprague-Dawley, Aorta
# Aorta [5] = assay: Vasodilating activity in Sprague-Dawley rat aortic ring precontracted with phenylephrine in absence of endothelium; type: functional, tissue-based; settings: for EC50: Rattus norvegicus, Sprague-Dawley, Aorta
# [6] = test system: Cerebellar granule neurone; assay: Neuroprotective activity against glutamate-induced excitotoxicity in mouse primary cerebellar granule neurons assessed as increase in cell viability at 1 uM preincubated for 2 hrs followed by glutamate challenge measured after 24 hrs by MTT assay; type: functional
# Cortical neurone [7] = assay: Neuroprotective activity against glutamate-induced neuronal damage in rat cortical neurons assessed as decrease in formation of peroxynitrite at 5 uM preincubated for 2 hrs followed by glutamate challenge measured after 12 hrs by DHR123 dye-based fluorescence assay; type: functional, cell-based
# How it was run: (§1)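 Cortical neurons pretreated 2 h with compound, then exposed to 200 μM glutamate for 12 h in its presence. Probes added for a further 30 min: H2DCF-DA 5 μM (H2O2), HPF 10 μM (·OH), DHE 5 μM (superoxide), DAF-FM 5 μM (NO), DHR123 10 μM (peroxynitrite). Intracellular fluorescence measured.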
# Cortical neurone [8] = assay: Neuroprotective activity against glutamate-induced neuronal damage in rat cortical neurons assessed as decrease in formation of superoxide anions at 5 uM preincubated for 2 hrs followed by glutamate challenge measured after 12 hrs by DHE dye-based fluorescence assay; type: functional, cell-based; how it was run: as §1
# Cortical neurone [9] = assay: Neuroprotective activity in rat cortical neurons assessed as inhibition of glutamate-induced decrease in mitochondrial membrane potential at 5 uM preincubated for 2 hrs followed by glutamate challenge measured after 12 hrs by JC1 staining-based fluorescence assay; type: functional, cell-based
# How it was run: (§2)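 Cortical neurons given compound for 2 h, then 200 μM glutamate for 12 h without compound removal. Fluorescence read at 488 nm excitation with dual emission at 529/590 nm.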
# Cortical neurone [10] = assay: Neuroprotective activity against glutamate-induced neuronal damage in rat cortical neurons assessed as decrease in intracellular calcium influx at 5 uM preincubated for 5 min followed by glutamate challenge measured over 280 secs by Fluo-3/AM dye-based fluorescence assay; type: functional, cell-based
# How it was run: (§3)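 Cortical neurons loaded with Fluo-3/AM (5 μM) for 30 min at 37 °C, then held in HBSS for 30 min at room temperature. Dye washed out, compound applied for 5 min, and cells imaged with a 20× objective to follow calcium influx.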
# Cortical neurone [11] = assay: Neuroprotective activity against glutamate-induced neuronal damage in rat cortical neurons assessed as decrease in formation of hydroxy radicals at 5 uM preincubated for 2 hrs followed by glutamate challenge measured after 12 hrs by HPF dye-based fluorescence assay; type: functional, cell-based; how it was run: as §1
# Cortical neurone [12] = assay: Neuroprotective activity against glutamate-induced neuronal damage in rat cortical neurons assessed as decrease in formation of nitric oxide at 5 uM preincubated for 2 hrs followed by glutamate challenge measured after 12 hrs by DAF-FM dye-based fluorescence assay; type: functional, cell-based; how it was run: as §1
# Cortical neurone [13] = assay: Neuroprotective activity against glutamate-induced neuronal damage in rat cortical neurons assessed as decrease in H2O2 formation at 5 uM preincubated for 2 hrs followed by glutamate challenge measured after 12 hrs by H2DCF-DA dye-based fluorescence assay; type: functional, cell-based; how it was run: as §1
# Cortical neurone [14] = assay: Neuroprotective activity against glutamate-induced neuronal damage in rat cortical neurons assessed as increase in cell viability at 5 uM preincubated for 2 hrs followed by glutamate challenge measured after 24 hrs by […]/propidium iodide staining-based inverted fluorescence microscopic method; type: functional
# How it was run: (§4)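 Rat primary cortical neurons given compound for 2 h, then 200 μM glutamate for 24 h in its presence. Viability by FDA/PI double staining, with live cells green (FDA) and dead cells red (PI), scored from fluorescence images. Memantine 5 μM used as positive control.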
# Cortical neurone [15] = assay: Neuroprotective activity against glutamate-induced neuronal damage in rat cortical neurons assessed as decrease in formation of peroxynitrite preincubated for 2 hrs followed by glutamate challenge measured after 12 hrs by DHR123 dye-based fluorescence assay; type: functional, cell-based; how it was run: as §1
# Cortical neurone [16] = assay: Neuroprotective activity against glutamate-induced neuronal damage in rat cortical neurons assessed as increase in cell viability preincubated for 2 hrs followed by glutamate challenge measured after 24 hrs by MTT assay; type: functional, cell-based
# How it was run: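 Rat primary cortical neurons treated with compound for 2 h, then exposed to 200 μM glutamate for another 24 h without compound removal. Viability by MTT assay. Memantine 5 μM served as positive control.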
# Cortical neurone [17] = assay: Neuroprotective activity against glutamate-induced neuronal damage in rat cortical neurons assessed as decrease in formation of superoxide anions preincubated for 2 hrs followed by glutamate challenge measured after 12 hrs by DHE dye-based fluorescence assay; type: functional, cell-based; how it was run: as §1
# Cortical neurone [18] = assay: Neuroprotective activity against glutamate-induced neuronal damage in rat cortical neurons assessed as increase in cell viability preincubated for 2 hrs followed by glutamate challenge measured after 24 hrs by […]/propidium iodide staining-based inverted fluorescence microscopic method; type: functional; how it was run: as §4
# Cortical neurone [19] = assay: Neuroprotective activity against glutamate-induced neuronal damage in rat cortical neurons assessed as decrease in intracellular calcium influx at 15 uM preincubated for 5 min followed by glutamate challenge measured over 280 secs by Fluo-3/AM dye-based fluorescence assay; type: functional, cell-based; how it was run: as §3
# Cortical neurone [20] = assay: Neuroprotective activity against glutamate-induced neuronal damage in rat cortical neurons assessed as decrease in H2O2 formation preincubated for 2 hrs followed by glutamate challenge measured after 12 hrs by H2DCF-DA dye-based fluorescence assay; type: functional, cell-based; how it was run: as §1
# Cortical neurone [21] = assay: Neuroprotective activity against glutamate-induced neuronal damage in rat cortical neurons assessed as decrease in formation of nitric oxide preincubated for 2 hrs followed by glutamate challenge measured after 12 hrs by DAF-FM dye-based fluorescence assay; type: functional, cell-based; how it was run: as §1
# Cortical neurone [22] = assay: Neuroprotective activity against glutamate-induced neuronal damage in rat cortical neurons assessed as decrease in formation of hydroxy radicals preincubated for 2 hrs followed by glutamate challenge measured after 12 hrs by HPF dye-based fluorescence assay; type: functional, cell-based; how it was run: as §1
# Cortical neurone [23] = assay: Neuroprotective activity in rat cortical neurons assessed as inhibition of glutamate-induced decrease in mitochondrial membrane potential at 5 to 45 uM preincubated for 2 hrs followed by glutamate challenge measured after 12 hrs by JC1 staining-based fluorescence assay; type: functional, cell-based; how it was run: as §2
Structure (SMILES),Activity [1],EC50 [2],Activity [3],Emax (Aorta [4]),EC50 (Aorta [4]),Emax (Aorta [5]),EC50 (Aorta [5]),Activity [6],also measured
CCC12CC3CC(N)(C1)CC(CC(C)CO[N+](=O)[O-])(C3)C2 (stereo unspecified),Active,55.2 µM,Toxic,,,,,,
NC12CC3CC(CCO[N+](=O)[O-])(C1)CC(CCO[N+](=O)[O-])(C3)C2,Active,25.9 µM,Toxic,102%,36 µM,99.4%,57.1 µM,,
CC12CC3CC(N)(C1)CC(CCCO[N+](=O)[O-])(C3)C2 (stereo unspecified),Active,39.8 µM,Toxic,,,,,,
CC12CC3CC(N)(C1)CC(CO[N+](=O)[O-])(C3)C2 (stereo unspecified),Active,25.2 µM,,,,,,,
CCCC12CC3CC(N)(C1)CC(CO[N+](=O)[O-])(C3)C2 (stereo unspecified),Active,38.1 µM,Toxic,,,,,,
CCC12CC3CC(N)(C1)CC(CC(C)O[N+](=O)[O-])(C3)C2 (stereo unspecified),Active,58.4 µM,Toxic,,,,,,
CCCC12CC3CC(N)(C1)CC(O[N+](=O)[O-])(C3)C2 (stereo unspecified),,17.1 µM,,52%,,61.7%,94.8 µM,Active,
CC(CO[N+](=O)[O-])CC12CC3CC(N)(C1)CC(CC(C)CO[N+](=O)[O-])(C3)C2 (stereo unspecified),,53.2 µM,Toxic,100%,32 µM,95.8%,36.5 µM,Active,
CCCC12CC3CC(N)(C1)CC(CCCO[N+](=O)[O-])(C3)C2 (stereo unspecified),Active,57.6 µM,Toxic,,,,,,
CC12CC3CC(C)(C1)CC(N)(C3)C2 [MEMANTINE],,2.48 µM,,,,,,Active,Activity (Cortical neurone [7]): Active; Activity (Cortical neurone [8]): Active; inhibition (Cortical neurone [9]): Active; Activity (Cortical neurone [10]): Active; Activity (Cortical neurone [11]): Active; Activity (Cortical neurone [12]): Active; Activity (Cortical neurone [13]): Active; Activity (Cortical neurone [14]): Active
CC12CC3CC(N)(C1)CC(O[N+](=O)[O-])(C3)C2 (stereo unspecified),Active,24.6 µM,,,,,,,
CCC12CC3CC(N)(C1)CC(CO[N+](=O)[O-])(C3)C2 (stereo unspecified),,10.7 µM,,101%,46.4 µM,98.2%,50.6 µM,Active,Activity (Cortical neurone [15]): Dose-dependent effect; Activity (Cortical neurone [16]): Dose-dependent effect; Activity (Cortical neurone [17]): Dose-dependent effect; Activity (Cortical neurone [18]): Dose-dependent effect; Activity (Cortical neurone [19]): Active; Activity (Cortical neurone [20]): Dose-dependent effect; Activity (Cortical neurone [21]): Dose-dependent effect; Activity (Cortical neurone [22]): Dose-dependent effect; inhibition (Cortical neurone [23]): Active
NC12CC3CC(CCCO[N+](=O)[O-])(C1)CC(CCCO[N+](=O)[O-])(C3)C2,,39.8 µM,Toxic,97.7%,24.6 µM,95.4%,34.4 µM,Active,
CCC12CC3CC(N)(C1)CC(O[N+](=O)[O-])(C3)C2 (stereo unspecified),,15.4 µM,,39.5%,,42%,146 µM,Active,
CC(CC12CC3CC(N)(C1)CC(CC(C)O[N+](=O)[O-])(C3)C2)O[N+](=O)[O-] (stereo unspecified),Active,43 µM,Toxic,,,,,,
CCC12CC3CC(N)(C1)CC(CCCO[N+](=O)[O-])(C3)C2 (stereo unspecified),,35.2 µM,Toxic,95%,24.4 µM,89.8%,26.9 µM,Active,
NC12CC3CC(CO[N+](=O)[O-])(C1)CC(CO[N+](=O)[O-])(C3)C2,,18.9 µM,,96.8%,55 µM,90.5%,62.8 µM,Active,
